Tests used:
[1] = target: T1, LMW-PTP (Homo sapiens, UniProt P24666); type: biochemical; conditions: for IC50: read-out: IC50 against LMW-PTP, weak ligands, values in mM; for mode of inhibition of LMW-PTP: Lineweaver-Burk, pNPP as substrate
T1 sequence (P24666 1-158): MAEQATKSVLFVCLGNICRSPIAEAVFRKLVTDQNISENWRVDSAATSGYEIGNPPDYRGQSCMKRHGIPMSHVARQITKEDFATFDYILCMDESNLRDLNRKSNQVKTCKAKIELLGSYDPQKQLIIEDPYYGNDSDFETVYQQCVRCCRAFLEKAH

[2] = target: T2, SHP2 (Homo sapiens, UniProt Q06124); assay: PTP activity assay with pNPP, SHP2; type: biochemical; conditions: read-out: IC50 for SHP2; values in mM
T2 sequence (Q06124 1-593): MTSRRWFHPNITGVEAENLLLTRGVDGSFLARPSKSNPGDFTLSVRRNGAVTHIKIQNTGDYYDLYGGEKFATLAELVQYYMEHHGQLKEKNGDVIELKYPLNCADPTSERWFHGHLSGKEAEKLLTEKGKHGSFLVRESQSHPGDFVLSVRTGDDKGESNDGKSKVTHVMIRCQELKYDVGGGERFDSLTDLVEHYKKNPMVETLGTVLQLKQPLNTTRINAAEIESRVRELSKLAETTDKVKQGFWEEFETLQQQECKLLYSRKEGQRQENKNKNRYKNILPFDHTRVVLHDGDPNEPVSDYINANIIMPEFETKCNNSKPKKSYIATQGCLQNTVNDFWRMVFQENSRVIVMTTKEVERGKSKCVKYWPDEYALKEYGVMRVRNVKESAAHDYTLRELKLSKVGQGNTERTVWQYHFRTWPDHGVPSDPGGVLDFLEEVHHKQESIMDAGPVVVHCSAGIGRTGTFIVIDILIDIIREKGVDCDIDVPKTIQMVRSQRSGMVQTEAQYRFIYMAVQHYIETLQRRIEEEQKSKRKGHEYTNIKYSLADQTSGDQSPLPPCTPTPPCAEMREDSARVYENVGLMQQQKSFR

[3] = target: T3, PTP1B (Homo sapiens, UniProt P18031); assay: PTP activity assay with pNPP, PTP1B; type: biochemical; conditions: read-out: IC50 for PTP1B; values in mM
T3 sequence (P18031 1-435): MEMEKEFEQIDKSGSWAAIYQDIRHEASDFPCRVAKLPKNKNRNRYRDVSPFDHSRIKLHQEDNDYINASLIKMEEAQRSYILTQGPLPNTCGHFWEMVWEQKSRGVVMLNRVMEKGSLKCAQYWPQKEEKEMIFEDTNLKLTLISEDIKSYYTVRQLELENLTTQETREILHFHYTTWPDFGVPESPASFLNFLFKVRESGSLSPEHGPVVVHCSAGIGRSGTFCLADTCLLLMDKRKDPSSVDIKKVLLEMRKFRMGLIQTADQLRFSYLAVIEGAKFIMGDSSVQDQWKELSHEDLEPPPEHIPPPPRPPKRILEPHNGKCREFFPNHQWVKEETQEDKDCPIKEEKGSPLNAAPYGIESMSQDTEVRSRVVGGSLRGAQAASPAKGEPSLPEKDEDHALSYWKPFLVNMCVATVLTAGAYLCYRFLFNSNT

[4] = target: T4, PTPH1 (Homo sapiens, UniProt P26045); assay: PTP activity assay with pNPP, PTPH1; type: biochemical
T4 sequence (P26045 1-913): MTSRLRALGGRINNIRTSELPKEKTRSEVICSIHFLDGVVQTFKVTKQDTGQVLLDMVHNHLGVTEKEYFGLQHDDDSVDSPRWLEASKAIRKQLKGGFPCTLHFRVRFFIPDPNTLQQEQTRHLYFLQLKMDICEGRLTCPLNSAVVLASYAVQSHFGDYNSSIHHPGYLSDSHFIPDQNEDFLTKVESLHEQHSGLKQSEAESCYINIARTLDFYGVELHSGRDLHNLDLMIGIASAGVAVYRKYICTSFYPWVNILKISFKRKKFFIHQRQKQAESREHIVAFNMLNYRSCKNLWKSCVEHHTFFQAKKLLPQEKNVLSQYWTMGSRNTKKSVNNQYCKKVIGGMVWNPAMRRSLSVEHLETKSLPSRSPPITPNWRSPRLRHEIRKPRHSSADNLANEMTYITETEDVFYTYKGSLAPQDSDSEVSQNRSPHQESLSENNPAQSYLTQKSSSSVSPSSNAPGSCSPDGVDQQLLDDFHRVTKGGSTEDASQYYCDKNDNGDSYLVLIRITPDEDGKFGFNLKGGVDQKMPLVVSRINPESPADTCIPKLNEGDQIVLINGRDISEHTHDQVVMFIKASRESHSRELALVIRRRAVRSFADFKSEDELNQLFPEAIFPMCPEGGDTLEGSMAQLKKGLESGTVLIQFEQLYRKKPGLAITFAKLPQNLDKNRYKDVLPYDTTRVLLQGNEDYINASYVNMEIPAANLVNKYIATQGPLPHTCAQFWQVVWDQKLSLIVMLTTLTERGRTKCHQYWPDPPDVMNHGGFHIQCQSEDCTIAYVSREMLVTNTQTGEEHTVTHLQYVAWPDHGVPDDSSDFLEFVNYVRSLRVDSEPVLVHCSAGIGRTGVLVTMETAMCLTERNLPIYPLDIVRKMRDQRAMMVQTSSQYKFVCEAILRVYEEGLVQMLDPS

[5] = system: panel of 24 phosphatases; assay: Selectivity profiling against panel of 24 phosphatases; type: biochemical; conditions: for inhibitory activity against the phosphatases in the panel: at 200 μM concentration; for preference (selectivity) for LMW-PTP over the panel of other PTPs: over all 24 other phosphatases
[6] = target: T1, LMW-PTP; assay: Screen of SPAA-based focused library at ~10 μM, LMW-PTP; type: biochemical; conditions: compound concentration ~10 μM, crude library wells
[7] = system: insulin induced AKT phosphorylation in HepG2 cells; assay: Insulin induced AKT phosphorylation in HepG2 cells; type: cell-based; conditions: 2 h pretreatment, 50 nM insulin 30 min, compound 33 at 16 μM
In short: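 HepG2 cells grown in DMEM with 10% FBS at 37 °C and 5% CO2. At 60-80% confluence, cells were serum-starved overnight, then given vehicle or test compound for 2 h. They were left unstimulated or stimulated with 50 nM insulin for 30 min, then lysed. Immunoblotting used a 10% polyacrylamide gel with anti-phospho-AKT and anti-AKT antibodies, ECL detection and densitometry. pAKT/AKT ratios were normalized to vehicle.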

O=S(=O)(O)CCN1CCOCC1 [MES]
IC50 [1]: > 10 mM

NC(=O)C(c1ccccc1)S(=O)(=O)O (centres unmarked) [SPAA, SulfoPhenyl Acetic Amide]
IC50 [1]: 2 mM
IC50 [2]: > 50 mM
IC50 [3]: > 50 mM

Cc1c(Br)cc(NC(=O)C(c2ccccc2)S(=O)(=O)O)cc1Br (centres unmarked) [compound 1]
IC50 [4]: > 200 µM

O=C(Nc1ccc(OCc2ccccc2)c(Cl)c1)C(c1ccccc1)S(=O)(=O)O (centres unmarked) [compound 2]
IC50 [4]: > 200 µM

O=C(Nc1ccc2nc(C(F)(F)F)[nH]c2c1)C(c1ccccc1)S(=O)(=O)O (centres unmarked) [compound 3]
IC50 [4]: > 200 µM
inhibitory activity against the phosphatases in the panel [5]: no inhibitory activity
preference (selectivity) for LMW-PTP over the panel of other PTPs [5]: greater than 35 fold

O=C(Nc1ccc(-n2ccnc2)cc1)C(c1ccccc1)S(=O)(=O)O (centres unmarked) [compound 4]
IC50 [4]: > 100 µM

O=C(Nc1ccc(N2CCOCC2)cc1)C(c1ccccc1)S(=O)(=O)O (centres unmarked) [compound 5]
IC50 [4]: > 200 µM
inhibitory activity against the phosphatases in the panel [5]: no inhibitory activity

O=C(Nc1cnc2ccccc2c1)C(c1ccccc1)S(=O)(=O)O (centres unmarked) [compound 6]
IC50 [4]: > 200 µM
inhibitory activity against the phosphatases in the panel [5]: no inhibitory activity

O=C(Nc1nc2ccccc2s1)C(c1ccccc1)S(=O)(=O)O (centres unmarked) [compound 7]
mode of inhibition of LMW-PTP [1]: competitive
IC50 [4]: > 200 µM

O=C(Nc1cc(C(F)(F)F)cc(C(F)(F)F)c1)C(c1ccccc1)S(=O)(=O)O (centres unmarked) [compound 8]
IC50 [4]: > 200 µM

O=C(Nc1ccccc1)C(c1ccccc1)S(=O)(=O)O (centres unmarked) [compound 9]
inhibitory activity toward LMW-PTP (in words) [1]: significantly reduced activities
fold decrease in inhibitory activity versus compound 7 ([1]; relative to compound 7): > 15 fold

O=C(Nc1nccs1)C(c1ccccc1)S(=O)(=O)O (centres unmarked) [compound 10]
inhibitory activity toward LMW-PTP (in words) [1]: significantly reduced activities

CCCNC(=O)C(c1ccccc1)S(=O)(=O)O (centres unmarked) [compound 11]
inhibitory activity toward LMW-PTP (in words) [1]: inactive
inhibition against LMW-PTP in library screen [6]: inactive

O=C(Nc1nc2ccc([N+](=O)[O-])cc2s1)C(c1ccccc1)S(=O)(=O)O (centres unmarked) [compound 28]
fold more active than compound 7 against LMW-PTP [1]: 3.5 fold
mode of inhibition of LMW-PTP [1]: competitive
IC50 [4]: > 100 µM
preference (selectivity) for LMW-PTP over the panel of other PTPs [5]: over 50 fold

CCOC(=O)c1ccc2nc(NC(=O)C(c3ccccc3)S(=O)(=O)O)sc2c1 (centres unmarked) [compound 32]
fold more active than compound 7 against LMW-PTP [1]: 2.5 fold

O=C(Cc1ccccc1)Nc1nc2ccc([N+](=O)[O-])cc2s1 [compound 33]
inhibitory activity toward LMW-PTP (in words) [1]: completely abolishes
effect on insulin induced AKT phosphorylation (in words) [7]: no effect

Source: PMC6348062 (Journal of medicinal chemistry, 2016)
